Experimental data from ChEMBL document CHEMBL1687920, “Structure-based discovery of inhibitors of microsomal prostaglandin E2 synthase-1, 5-lipoxygenase and 5-lipoxygenase-activating protein: promising hits for the development of new anti-inflammatory agents” (J Med Chem, 2011).

Assays:
[1] = target: T1, Polyunsaturated fatty acid 5-lipoxygenase (Homo sapiens, UniProt P09917); test: Inhibition of 5-lipoxygenase in human neutrophils
T1 sequence (P09917 whole entry): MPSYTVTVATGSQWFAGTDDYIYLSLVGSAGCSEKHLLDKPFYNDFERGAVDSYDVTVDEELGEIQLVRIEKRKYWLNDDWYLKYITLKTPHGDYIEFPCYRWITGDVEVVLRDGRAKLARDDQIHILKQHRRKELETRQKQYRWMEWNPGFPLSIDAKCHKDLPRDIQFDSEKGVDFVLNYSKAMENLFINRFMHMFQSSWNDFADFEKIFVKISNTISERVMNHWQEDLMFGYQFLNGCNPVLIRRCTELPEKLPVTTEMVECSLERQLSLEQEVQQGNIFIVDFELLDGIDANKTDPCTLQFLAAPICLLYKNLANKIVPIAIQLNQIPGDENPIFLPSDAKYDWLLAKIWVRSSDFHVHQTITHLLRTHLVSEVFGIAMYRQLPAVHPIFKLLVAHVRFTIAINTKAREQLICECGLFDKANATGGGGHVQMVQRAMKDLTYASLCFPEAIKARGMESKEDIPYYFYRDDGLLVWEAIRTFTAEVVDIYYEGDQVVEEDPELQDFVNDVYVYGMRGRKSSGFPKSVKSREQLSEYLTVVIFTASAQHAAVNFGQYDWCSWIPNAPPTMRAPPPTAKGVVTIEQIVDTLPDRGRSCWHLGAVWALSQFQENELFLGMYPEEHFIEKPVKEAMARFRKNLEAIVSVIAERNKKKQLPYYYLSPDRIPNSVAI
In short: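 Human neutrophils stimulated with ionophore A23187 to probe FLAP-dependent 5-LO product formation. Compounds in DMSO (vehicle 0.3% v/v) screened at 30 μM and tested in concentration-response. A FLAP inhibitor served as control. n = 4-5 for the curves.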

[2] = target: Prostaglandin E synthase / mPGES-1 (Homo sapiens) (UniProt O14684); test: Inhibition of Prostaglandin E2 synthase-1 in IL1-beta stimulated microsomal fraction of human A549 cell assessed as residual activity at 30 uM; conditions: Microsome
Sequence of Prostaglandin E synthase / mPGES-1 (Homo sapiens) (O14684 whole entry, looked up): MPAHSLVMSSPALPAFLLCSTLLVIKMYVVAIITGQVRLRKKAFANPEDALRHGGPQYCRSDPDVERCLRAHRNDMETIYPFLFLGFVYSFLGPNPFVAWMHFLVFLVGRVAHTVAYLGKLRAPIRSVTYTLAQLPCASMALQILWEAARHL

[3] = target: T2, Polyunsaturated fatty acid 5-lipoxygenase (Homo sapiens) (UniProt P09917); test: Inhibition of human recombinant 5-lipoxygenase expressed in Escherichia coli MV1190 assessed as residual activity at 10 uM by cell free assay; values are per cent of control
T2 sequence (whole entry): T1 sequence (P09917 whole entry)

[4] = target: T2, Polyunsaturated fatty acid 5-lipoxygenase (Homo sapiens); test: Inhibition of 5-lipoxygenase in human neutrophils assessed as residual activity at 10 uM; values are per cent of control
[5] = target: T1, Polyunsaturated fatty acid 5-lipoxygenase; test: Inhibition of human recombinant 5-lipoxygenase expressed in Escherichia coli MV1190 by cell free assay
In short: (§1)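 Cell-free activity assay with isolated human recombinant 5-LO. Compounds screened at 30 μM in DMSO, with 0.3% v/v DMSO as vehicle and BWA4C as positive control. IC50 taken from concentration-response curves. Means ± SE, n = 4-5.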

[6] = target: T2, Polyunsaturated fatty acid 5-lipoxygenase (Homo sapiens); test: Inhibition of human recombinant 5-lipoxygenase expressed in Escherichia coli MV1190 assessed as residual activity at 30 uM by cell free assay; in short: as §1
[7] = target: T2, Polyunsaturated fatty acid 5-lipoxygenase (Homo sapiens); test: Inhibition of 5-lipoxygenase in human neutrophils assessed as residual activity at 30 uM; values are per cent of control

SMILES | IC50 [1] | remaining activity [2] | residual activity [3] | residual activity [4] | IC50 [5] | remaining activity [6] | residual activity [7]
c1ccc(CCCn2cc(-c3ccc(-c4cc5ccccc5c5ccccc45)cc3)nn2)cc1 | > 30 µM | 78.2% |  |  | > 30 µM | 82.9% | 85.7%
O=C(O)c1ccc(Cn2cc(-c3ccc(-c4ccccc4)cc3)nn2)c([N+](=O)[O-])c1 | 9.2 µM | 12% |  |  | 6.7 µM | 20% | 20.1%
Cc1ccccc1CCn1cc(-c2ccc(-c3ccccc3COc3cc(C(F)(F)F)ccc3Cl)cc2)nn1 | > 30 µM | 87.9% |  |  | > 30 µM | 82.5% | 92.1%
Cc1ccccc1CCn1cc(-c2ccc(-c3ccccc3COc3cccc4ccccc34)cc2)nn1 | > 30 µM | 90% |  |  | > 30 µM | 78.4% | 84.5%
Oc1ccc(-c2ccc(-c3cn(CCCc4ccccc4)nn3)cc2)cc1 | > 30 µM | 73.6% |  |  | > 30 µM | 58.4% | 70.2%
O=Cc1ccc(-c2c(Cc3ccccc3)nnn2CSc2ccccc2)cc1 | 6 µM | 72.1% |  | 17.3% | > 30 µM | 57.3% | 
O=C(OCc1cn(CSc2ccccc2)nn1)c1ccccc1 | 9.3 µM | 76.1% |  |  | > 30 µM | 80.8% | 14.6%
c1ccc(CCCn2cc(-c3ccc(-c4ccc(Oc5ccccc5)cc4)cc3)nn2)cc1 | > 30 µM | 88.7% |  |  | > 30 µM | 59.2% | 70.1%
FC(F)(F)c1ccc(Cl)c(OCc2ccccc2-c2ccc(-c3cn(CCCc4ccccc4)nn3)cc2)c1 | > 30 µM | 91.9% |  |  | 8.8 µM | 10.1% | 52.7%
c1ccc(CCCn2cc(-c3ccc(-c4ccccc4COc4cccc5ccccc45)cc3)nn2)cc1 | > 30 µM | 96.8% |  |  | > 30 µM | 77.4% | 79.9%

Molecules with a lower IC50 [1], results first:

IC50 [1] | remaining activity [2] | residual activity [3] | residual activity [4] | IC50 [5] | remaining activity [6] | residual activity [7] | SMILES
2.8 µM | 85% |  | 21.2% | 4.1 µM | 5.1% |  | CN(C)c1cccc2c(S(=O)(=O)Nc3ccc(-c4ccc(-c5cn(CCCc6ccccc6)nn5)cc4)cc3)cccc12
1.7 µM | 98.2% |  | 22% | > 30 µM | 60.7% |  | Cc1ccccc1CCn1cc(-c2ccc(-c3ccc(N)cc3)cc2)nn1
0.9 µM | 89% |  | 34.8% | > 30 µM | 62.3% |  | Oc1ccc(-c2ccc(-c3cn(CSc4ccccc4)nn3)cc2)cc1
0.6 µM | 59.8% | 13.6% | 3.5% | 0.8 µM |  |  | O=C(O)c1ccc(S(=O)(=O)n2cc(-c3ccc(-c4ccccc4COc4cccc5ccccc45)cc3)nn2)cc1
0.4 µM | 60.1% |  | 1.1% | 27 µM | 48.8% |  | Oc1cccc(-c2ccc(-c3cn(CSc4ccccc4)nn3)cc2)c1
